# Results from ChEMBL document CHEMBL1140925, “Nuclear factor-kappaB mediated inhibition of cytokine production by imidazoline scaffolds” (J Med Chem, 2009).
# Key:
# [1] = test system: HeLa; experiment: Cell cycle arrest in TNF-alpha-stimulated human HeLa cells transfected with NFkappaB-Luc assessed as accumulation at diploid G1 phase at 20 uM after 8 hrs by propidium iodide-based flow cytometry; type: functional
# In short: (§1)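 HeLa NF-κB-luc cells (stable, hygromycin-selected) were treated with vehicle (1% DMSO) or compound at 40–0.2 µM final for 8 h at 37 °C, 5% CO2. Adherent cells were trypsinized, resuspended in PBS/50% FBS, fixed overnight in 70% ice-cold ethanol and washed with cold PBS/10% FBS, then analysed for cell cycle by flow cytometry.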
# [2] = Cytotoxicity against human whole blood lymphocytes assessed as survival cell count in millions at 3 uM by trypan blue staining based hemocytometer
# [3] = test system: HeLa; experiment: Cell cycle arrest in TNF-alpha-stimulated human HeLa cells transfected with NFkappaB-Luc assessed as accumulation at S phase at 0.1 uM after 8 hrs by propidium iodide-based flow cytometry; type: functional
# [4] = test system: HeLa; experiment: Cell cycle arrest in TNF-alpha-stimulated human HeLa cells transfected with NFkappaB-Luc assessed as accumulation at diploid G2 phase at 10 uM after 8 hrs by propidium iodide-based flow cytometry; type: functional; in short: as §1
# [5] = Inhibition of TNF-alpha-induced NF-kappaB-mediated transcription expressed in human HeLa cells preincubated for 30 mins before addition of TNFalpha measured after 8 hrs by luciferase reporter gene assay; type: cell-based
# In short: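 HeLa/NF-κB-luc cells (5.0 × 10⁵ cells/mL) were grown 24 h, then switched to serum-free DMEM. They were pretreated 30 min at 37 °C with 0.05–20 µM imidazoline (1% DMSO vehicle), then stimulated with 25 ng/mL TNF-α for 8 h. Steady-Glo luminescence was normalized to TNF-α activation, and EC50 was taken from a variable-slope sigmoidal fit. Values are the mean of two independent experiments.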
# [6] = test system: HeLa; experiment: Effect on cell cycle arrest in TNF-alpha-stimulated human HeLa cells assessed as cell debris level at 10 uM after 8 hrs by propidium iodide-based flow cytometry; type: functional
# [7] = test system: HeLa; experiment: Cell cycle arrest in TNF-alpha-stimulated human HeLa cells transfected with NFkappaB-Luc assessed as accumulation at S phase at 10 uM after 8 hrs by propidium iodide-based flow cytometry; type: functional; in short: as §1
# [8] = test system: HeLa; experiment: Cell cycle arrest in TNF-alpha-stimulated human HeLa cells transfected with NFkappaB-Luc assessed as accumulation at diploid G2 phase at 1 uM after 8 hrs by propidium iodide-based flow cytometry; type: functional
# [9] = test system: HeLa; experiment: Cell cycle arrest in TNF-alpha-stimulated human HeLa cells transfected with NFkappaB-Luc assessed as accumulation at S phase at 5 uM after 8 hrs by propidium iodide-based flow cytometry; type: functional; in short: as §1
# [10] = test system: HeLa; experiment: Cell cycle arrest in TNF-alpha-stimulated human HeLa cells transfected with NFkappaB-Luc assessed as accumulation at S phase at 20 uM after 8 hrs by propidium iodide-based flow cytometry; type: functional; in short: as §1
# [11] = test system: HeLa; experiment: Cell cycle arrest in TNF-alpha-stimulated human HeLa cells transfected with NFkappaB-Luc assessed as accumulation at S phase at 1 uM after 8 hrs by propidium iodide-based flow cytometry; type: functional
# [12] = test system: HeLa; experiment: Cell cycle arrest in TNF-alpha-stimulated human HeLa cells transfected with NFkappaB-Luc assessed as accumulation at diploid G2 phase at 0.1 uM after 8 hrs by propidium iodide-based flow cytometry; type: functional
# [13] = Cytotoxicity against human whole blood IL-1-beta-stimulated lymphocytes assessed as survival cell count in millions at 10 uM by trypan blue staining based hemocytometer
# [14] = test system: HeLa; experiment: Cell cycle arrest in TNF-alpha-stimulated human HeLa cells transfected with NFkappaB-Luc assessed as accumulation at S phase at 0.05 uM after 8 hrs by propidium iodide-based flow cytometry; type: functional
# [15] = test system: HeLa; experiment: Cell cycle arrest in human HeLa cells transfected with NFkappaB-Luc assessed as accumulation at diploid stage at 20 uM after 8 hrs by propidium iodide-based flow cytometry; type: functional; in short: as §1
# [16] = test system: HeLa; experiment: Cell cycle arrest in TNF-alpha-stimulated human HeLa cells transfected with NFkappaB-Luc assessed as accumulation at diploid G2 phase at 0.05 uM after 8 hrs by propidium iodide-based flow cytometry; type: functional
# [17] = test system: HeLa; experiment: Effect on cell cycle arrest in TNF-alpha-stimulated human HeLa cells assessed as cell debris level at 0.1 uM after 8 hrs by propidium iodide-based flow cytometry; type: functional
# [18] = test system: HeLa; experiment: Cell cycle arrest in TNF-alpha-stimulated human HeLa cells transfected with NFkappaB-Luc assessed as accumulation at diploid G2 phase at 20 uM after 8 hrs by propidium iodide-based flow cytometry; type: functional; in short: as §1
# [19] = test system: HeLa; experiment: Effect on cell cycle arrest in human HeLa cells assessed as cell debris level at 20 uM after 8 hrs by propidium iodide-based flow cytometry; type: functional
# In short: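 Cells were exposed to vehicle (1% DMSO) or compound for 8 h at 37 °C, 5% CO₂. They were then trypsinized, resuspended in PBS with 50% FBS, fixed overnight in ice-cold 70% ethanol, and washed twice with ice-cold PBS containing 10% FBS before flow cytometric cell-cycle analysis.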
# [20] = test system: HeLa; experiment: Effect on cell cycle arrest in TNF-alpha-stimulated human HeLa cells assessed as cell aggregate level at 0.1 uM after 8 hrs by propidium iodide-based flow cytometry; type: functional
# [21] = Cytotoxicity against human whole blood IL-1-beta-stimulated lymphocytes assessed as survival cell count in millions at 1 uM by trypan blue staining based hemocytometer
# [22] = test system: HeLa; experiment: Cell cycle arrest in human HeLa cells transfected with NFkappaB-Luc assessed as accumulation at diploid G2 phase at 20 uM after 8 hrs by propidium iodide-based flow cytometry; type: functional; in short: as §1
# [23] = test system: HeLa; experiment: Cell cycle arrest in TNF-alpha-stimulated human HeLa cells transfected with NFkappaB-Luc assessed as accumulation at diploid stage at 10 uM after 8 hrs by propidium iodide-based flow cytometry; type: functional; in short: as §1
# [24] = test system: HeLa; experiment: Cell cycle arrest in TNF-alpha-stimulated human HeLa cells transfected with NFkappaB-Luc assessed as accumulation at G2/G1 phase at 0.5 uM after 8 hrs by propidium iodide-based flow cytometry; type: functional; in short: as §1
# [25] = test system: HeLa; experiment: Effect on cell cycle arrest in TNF-alpha-stimulated human HeLa cells assessed as cell aggregate level at 0.05 uM after 8 hrs by propidium iodide-based flow cytometry; type: functional
# [26] = test system: HeLa; experiment: Effect on cell cycle arrest in TNF-alpha-stimulated human HeLa cells assessed as cell debris level at 0.05 uM after 8 hrs by propidium iodide-based flow cytometry; type: functional
# [27] = test system: HeLa; experiment: Cell cycle arrest in TNF-alpha-stimulated human HeLa cells transfected with NFkappaB-Luc assessed as accumulation at diploid stage at 5 uM after 8 hrs by propidium iodide-based flow cytometry; type: functional; in short: as §1
# [28] = test system: HeLa; experiment: Cell cycle arrest in TNF-alpha-stimulated human HeLa cells transfected with NFkappaB-Luc assessed as accumulation at G2/G1 phase at 10 uM after 8 hrs by propidium iodide-based flow cytometry; type: functional; in short: as §1
# [29] = test system: HeLa; experiment: Effect on cell cycle arrest in TNF-alpha-stimulated human HeLa cells assessed as cell debris level at 20 uM after 8 hrs by propidium iodide-based flow cytometry; type: functional
# [30] = test system: HeLa; experiment: Effect on cell cycle arrest in TNF-alpha-stimulated human HeLa cells assessed as cell debris level at 0.5 uM after 8 hrs by propidium iodide-based flow cytometry; type: functional
# [31] = Cytotoxicity against human whole blood lymphocytes assessed as survival cell count in millions at 20 uM by trypan blue staining based hemocytometer
# [32] = Cytotoxicity against human whole blood IL-1-beta-stimulated lymphocytes assessed as survival cell count in millions at 20 uM by trypan blue staining based hemocytometer
smiles,measurement,setting,value
CCOC(=O)[C@]1(c2ccccc2)N=C(c2ccccc2)N(Cc2ccccc2)[C@@H]1c1ccccc1 (racemic),Activity,[1],65.96%
same,Activity,[2],1.7 mL⁻¹
same,Activity,[3],21.47%
same,Activity,[4],15.01%
same,EC50,[5],2500 nM
same,Activity,[6],15.28%
same,Activity,[7],16.8%
same,Activity,[8],13.88%
same,Activity,[9],19.8%
same,Activity,[10],19.29%
same,Activity,[11],22.9%
same,Activity,[12],14.03%
same,Activity,[13],1.48 mL⁻¹
same,Activity,[14],22.8%
same,Activity,[15],100%
same,Activity,[16],12.9%
same,Activity,[17],2%
same,Activity,[18],14.75%
same,Activity,[19],9.42%
same,Activity,[20],0%
same,Activity,[21],1.42 mL⁻¹
same,Activity,[22],13.33%
same,Activity,[23],100%
same,Ratio,[24],1.91
same,Activity,[25],0%
same,Activity,[26],2.47%
same,Activity,[27],100%
same,Ratio,[28],1.91
same,Activity,[29],14.57%
same,Activity,[30],3.68%
same,Cell count,[31],0.2617
same,Activity,[32],1.46 mL⁻¹
